ChEMBL document CHEMBL3098117, “Identification and optimization of an aminoalcohol-carbazole series with antimalarial properties” (ACS Med Chem Lett, 2013)
The source made the active and inactive calls. The rule behind the calls is not given here.

Key:
Cytochrome P450 2B6 = biological target: T1, Cytochrome P450 2B6 (Homo sapiens, UniProt P20813); assay: Inhibition of human recombinant CYP2B6 expressed in baculovirus-infected insect cells preincubated for 15 mins followed by substrate addition measured after 30 mins by luminescence assay; format: ADME; conditions: recombinant enzyme, 0.5 h
T1 sequence (P20813 whole entry): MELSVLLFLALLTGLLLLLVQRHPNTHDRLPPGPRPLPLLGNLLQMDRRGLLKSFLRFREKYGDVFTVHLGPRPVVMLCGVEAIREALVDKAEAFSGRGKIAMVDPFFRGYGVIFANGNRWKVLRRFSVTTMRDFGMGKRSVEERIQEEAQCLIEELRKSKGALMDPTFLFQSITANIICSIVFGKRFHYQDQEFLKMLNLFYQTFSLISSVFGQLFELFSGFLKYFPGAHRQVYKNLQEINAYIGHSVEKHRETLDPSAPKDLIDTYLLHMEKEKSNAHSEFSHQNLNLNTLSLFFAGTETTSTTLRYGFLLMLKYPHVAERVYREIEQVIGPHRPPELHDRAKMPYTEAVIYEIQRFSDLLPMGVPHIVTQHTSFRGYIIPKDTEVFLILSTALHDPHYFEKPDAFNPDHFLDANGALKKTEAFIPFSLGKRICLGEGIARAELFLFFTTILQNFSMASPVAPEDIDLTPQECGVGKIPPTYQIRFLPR

Cytochrome P450 2D6 = Cytochrome P450 2D6 (Homo sapiens, UniProt P10635); assay: Inhibition of human recombinant CYP2D6 expressed in baculovirus-infected insect cells preincubated for 15 mins followed by substrate addition measured after 30 mins by luminescence assay; format: ADME; conditions: recombinant enzyme, 0.5 h
Chain of Cytochrome P450 2D6 (P10635 whole entry): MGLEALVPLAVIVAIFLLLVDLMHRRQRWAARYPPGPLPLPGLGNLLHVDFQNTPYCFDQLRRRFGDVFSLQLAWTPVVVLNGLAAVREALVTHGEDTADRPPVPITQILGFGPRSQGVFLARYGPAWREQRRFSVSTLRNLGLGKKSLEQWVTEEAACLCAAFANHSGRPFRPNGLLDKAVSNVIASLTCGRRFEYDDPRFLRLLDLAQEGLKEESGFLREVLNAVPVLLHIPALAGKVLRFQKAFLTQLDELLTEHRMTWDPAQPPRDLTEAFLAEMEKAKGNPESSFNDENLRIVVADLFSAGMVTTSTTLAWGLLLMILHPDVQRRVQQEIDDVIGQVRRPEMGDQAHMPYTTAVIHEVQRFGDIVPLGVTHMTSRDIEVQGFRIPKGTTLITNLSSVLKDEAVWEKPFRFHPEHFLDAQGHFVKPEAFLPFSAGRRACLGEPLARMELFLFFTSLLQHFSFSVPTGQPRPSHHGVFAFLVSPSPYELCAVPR

Plasmodium berghei [1] = assay: Antimalarial activity against Plasmodium berghei ANKA expressing GFP infected in NMRI mouse assessed as increase in mouse survival at 30 mg/kg/day, po qd for 4 days measured at 24 hrs after last dose; format: functional, organism-based
Procedure, shortened: (§1)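 P. berghei-infected mice dosed orally once daily on days 0–3, first dose 4 h postinfection, at 3, 10, 30 and 100 mg/kg/day. Red blood cell parasitemia and plasma exposure measured on day 4, 24 h after last dose; ED50 derived from dose-response; survival then monitored for 26 further days as mean survival days.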

Plasmodium falciparum [2] = assay: Antimalarial activity against drug-sensitive Plasmodium falciparum NF54; format: functional, organism-based
[3] = biological target: T2, Potassium/sodium hyperpolarization-activated cyclic nucleotide-gated channel 4 (Homo sapiens) (UniProt Q9Y3Q4); assay: Inhibition of human HCN4 channel
T2 sequence (whole entry): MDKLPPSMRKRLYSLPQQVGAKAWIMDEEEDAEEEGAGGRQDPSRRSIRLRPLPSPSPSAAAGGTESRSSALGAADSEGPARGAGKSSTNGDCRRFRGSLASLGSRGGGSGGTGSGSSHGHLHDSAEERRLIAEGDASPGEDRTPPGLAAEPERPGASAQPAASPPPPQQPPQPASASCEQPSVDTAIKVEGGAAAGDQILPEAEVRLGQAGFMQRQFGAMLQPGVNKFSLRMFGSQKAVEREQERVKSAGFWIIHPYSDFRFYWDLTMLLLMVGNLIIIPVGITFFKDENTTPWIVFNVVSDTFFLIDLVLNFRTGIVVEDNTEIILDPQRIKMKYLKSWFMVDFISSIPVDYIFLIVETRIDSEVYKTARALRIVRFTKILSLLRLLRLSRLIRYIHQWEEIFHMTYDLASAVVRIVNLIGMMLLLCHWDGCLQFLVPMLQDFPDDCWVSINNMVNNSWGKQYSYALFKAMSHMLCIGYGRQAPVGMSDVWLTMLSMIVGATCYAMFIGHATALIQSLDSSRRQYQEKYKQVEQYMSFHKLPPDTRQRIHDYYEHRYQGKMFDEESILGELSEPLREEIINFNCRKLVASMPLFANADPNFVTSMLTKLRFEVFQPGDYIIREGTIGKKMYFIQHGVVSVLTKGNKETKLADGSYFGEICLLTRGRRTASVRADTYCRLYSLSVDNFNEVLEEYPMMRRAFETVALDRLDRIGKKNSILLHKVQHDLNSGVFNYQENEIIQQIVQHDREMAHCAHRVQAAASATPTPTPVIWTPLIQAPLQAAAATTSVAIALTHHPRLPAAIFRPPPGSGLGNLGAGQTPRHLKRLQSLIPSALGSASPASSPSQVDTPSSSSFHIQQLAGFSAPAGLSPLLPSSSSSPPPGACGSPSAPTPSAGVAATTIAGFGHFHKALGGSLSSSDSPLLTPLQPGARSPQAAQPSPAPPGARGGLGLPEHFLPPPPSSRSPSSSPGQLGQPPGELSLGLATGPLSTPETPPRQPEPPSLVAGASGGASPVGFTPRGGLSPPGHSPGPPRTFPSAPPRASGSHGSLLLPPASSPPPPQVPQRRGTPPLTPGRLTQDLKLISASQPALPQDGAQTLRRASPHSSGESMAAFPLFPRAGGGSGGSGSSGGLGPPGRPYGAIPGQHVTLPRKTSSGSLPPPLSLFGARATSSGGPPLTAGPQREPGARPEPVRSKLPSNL

Plasmodium berghei [4] = assay: Antimalarial activity against Plasmodium berghei ANKA expressing GFP infected in NMRI mouse assessed as reduction in parasitemia at 100 mg/kg/day, po qd for 4 days measured at 24 hrs after last dose relative to control; format: functional; set-up: scale not given: the % may be the effect or the level left; procedure, shortened: as §1
Plasmodium falciparum [5] = assay: Antimalarial activity against chloroquine, pyrimethamine, sulfadoxine and quinine-resistant Plasmodium falciparum W2; format: functional, organism-based
Plasmodium berghei [6] = assay: Antimalarial activity against Plasmodium berghei ANKA expressing GFP infected in NMRI mouse assessed as mean survival days at 100 mg/kg/day, po qd for 4 days measured at 24 hrs after last dose; format: functional
Procedure, shortened: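 P. berghei-infected mice dosed orally once daily on days 0–3, starting 4 h postinfection, in groups of 3, 10, 30 and 100 mg/kg/day. Red blood cell parasitemia and plasma exposure measured on day 4, 24 h after the last dose. Mean survival days then monitored over 26 further days.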

[7] = biological target: T3, Inward rectifier potassium channel 2 (Homo sapiens, UniProt P63252); assay: Inhibition of human Kir2.1 channel
T3 sequence (P63252 whole entry): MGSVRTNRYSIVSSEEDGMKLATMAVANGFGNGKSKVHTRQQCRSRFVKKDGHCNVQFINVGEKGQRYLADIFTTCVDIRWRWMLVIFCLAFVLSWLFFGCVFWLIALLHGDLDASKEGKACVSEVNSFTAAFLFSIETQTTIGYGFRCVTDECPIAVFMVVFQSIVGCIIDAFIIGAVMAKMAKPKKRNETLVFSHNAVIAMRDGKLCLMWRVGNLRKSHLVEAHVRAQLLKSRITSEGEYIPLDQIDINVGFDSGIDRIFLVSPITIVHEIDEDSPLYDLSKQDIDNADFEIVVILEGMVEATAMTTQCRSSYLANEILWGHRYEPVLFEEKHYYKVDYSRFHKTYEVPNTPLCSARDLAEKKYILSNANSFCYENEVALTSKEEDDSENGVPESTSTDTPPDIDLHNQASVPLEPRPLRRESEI

For `OC(CNC1CCCCC1)Cn1c2ccc(Br)cc2c2cc(Br)ccc21` (racemic), the “inhibition (INH)” value (Cytochrome P450 2B6) was “Active”, the “inhibition (INH)” value (Cytochrome P450 2D6) was “Active” and the Activity (Plasmodium berghei [1]) was “Active”. The Activity (Plasmodium falciparum [2]) was “Active”, the inhibition [3] was “inactive” and the Activity (Plasmodium berghei [4]) was 99.97%. The Activity (Plasmodium falciparum [5]) was “Active”, the MSD (Plasmodium berghei [6]) was 30 days and the “inhibition (INH)” value [7] was “Not Active”.
